Compound activity: PubChem BioAssay, several laboratories
MC4R antag cAMP: human MC4R antagonism in cAMP assay; P32245; MC4R-expressing cells, MTII-stimulated cAMP, LANCE TR-FRET; inhibition, % at 6.5 µM; hit rate 0.48% among 360,000;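 active means inhibition above its plate's cutoff, the mean of tested wells on that plate plus 3 SD, cut at about 29% in these data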
Target sequence (P32245 whole entry, looked up): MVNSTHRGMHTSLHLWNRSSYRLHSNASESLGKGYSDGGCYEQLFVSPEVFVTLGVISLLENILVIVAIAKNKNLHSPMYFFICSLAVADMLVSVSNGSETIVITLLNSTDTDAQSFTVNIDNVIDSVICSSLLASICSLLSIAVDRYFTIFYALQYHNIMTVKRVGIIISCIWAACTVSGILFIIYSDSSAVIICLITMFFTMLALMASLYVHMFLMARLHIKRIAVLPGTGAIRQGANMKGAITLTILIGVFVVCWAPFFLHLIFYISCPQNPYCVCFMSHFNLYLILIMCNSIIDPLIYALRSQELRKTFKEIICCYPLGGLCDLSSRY
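System: U2OS cells stably expressing human melanocortin 4 receptor (MC4R). Reagent: Melanotan II challenge after compound preincubation. Doses: 6.5 µM. Times: 30-min compound, 1-h challenge, 1-h detection, room temperature. Measured by: TR-FRET with Eu-cAMP and labeled anti-cAMP, 671 nm. Replicates: singlicate.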
NALP1 inh: inhibitors of NALP1 inflammasome in yeast; hit rate 0.61% among 280,000; inhibition, % at 10 µM; AID 2071; S. cerevisiae NALP1/ASC/caspase-1 growth, X-gal OD620, 72 h; in the data active means inhibition mostly above about 24%, no sharp cut-off; inactive means mostly below about 32%
Tb MetRS inh: blocks T. brucei methionyl-tRNA synthetase activity; purified T. brucei MetRS, ATP depletion, Kinase-Glo luminescence; inhibition, % at 11.9 µM; hit rate 0.4% among 360,000; AID 624268;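 active means inhibition above a per-plate cutoff of the control wells' mean inhibition plus 3 SD, cut at about 5.5% in these data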
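Material: T. brucei methionyl-tRNA synthetase, purified; reagent: substrates ATP, L-methionine and bulk Escherichia coli tRNA; dosing: 11.9 µM single point; timing: 15 min plus 2 h at 25 °C; detection: luminescence of leftover ATP; evaluation: % inhibition; control set: DMSO-only wells as low control; replicates: singlicate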
A1 inh: inhibitors of the anti-apoptotic protein A1, read as caspase activation; caspase activation, % (test concentration not listed); hit rate 0.066% among 330,000; MEF A1-2A-BIM cells, Caspase-Glo 3/7 luminescence, 3 h; percent of clofoctol response, vehicle zero;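 active means over half of replicate activation scores above 10%, or exactly half above 10 with the replicate mean above 10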
MC4R barr agon: agonists of human melanocortin 4 receptor (MC4R) beta-arrestin; AID 540308; activation, % at 8.9 µM; hit rate 0.98% among 360,000; U2OS MC4R beta-arrestin complementation, luminescence; percent of melanotan II response, DMSO zero;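 active means activation above a per-plate cutoff, the mean activation of sample wells on that plate plus 3 SD, cut at about 8% in these data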
NLRP3 yeast inh: blocks the NALP3 inflammasome reconstituted in yeast; Yeast reconstituted NLRP3/ASC/caspase-1, beta-gal luminescence, 24 h; inhibition, % at 10 µM; hit rate 0.39% among 330,000;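 active means inhibition of 50% or more; inactive means inhibition below 50%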
NALP3 yeast conf: NALP3 inhibition confirmation in yeast. shares compounds with NLRP3 yeast inh. yeast expressing human NALP3, luminescence. inhibition, % at 10 µM. hit rate 81% among 1,300. AID 435006; in the data active means inhibition above about 48%
Casp1-ASC yeast: active in yeast caspase-1-ASC counter-screen for NALP3 inhibitors; hit rate 66% among 1,000; AID 488784; yeast expressing Caspase-1-ASC, luminescence counter screen; inhibition, % at 10 µM; shares compounds with NLRP3 yeast inh
NALP3 yeast rt: confirmation retest of NALP3 inhibitors in yeast; shares compounds with NLRP3 yeast inh; yeast expressing human NALP3, luminescence read-out; inhibition, % at 10 µM; hit rate 53% among 1,000; AID 488794
Of the large screens only hits and unclear results are named; the others gave an inactive call (follow-up assays come after a bar, where shown); ! = not active in a repeat. Hits are enriched below; roughly 2.5% of the tested compounds scored in any of these assays. Unless noted, no stated cut-off is given here; in the data, active means inhibition above about 50%; inactive means the rest.

Nc1nc(-c2ccc(-c3ccccc3)cc2)cs1	none
CCC(=O)N1CCN(CCN=CC2=C(O)CC(c3ccc(OC)cc3)CC2=O)CC1 (centres undefined)	NLRP3 yeast inh 53 | NALP3 yeast conf inactive
COc1ccc(NC(=O)C2CCC(C(C)(C)C)CC2)cc1S(=O)(=O)N1CCOCC1 (centres undefined)	none (no result: NALP1 inh)
Fc1cccc(Nc2ncnc3c2cnn3-c2ccccc2)c1	NLRP3 yeast inh 62.9 | NALP3 yeast conf 77.0
O=C1C(=O)N(CCCN2CCOCC2)C(c2ccc(F)cc2)/C1=C(\O)c1ccc2c(c1)OCCO2 (centres undefined)	none
Cc1ccc(NC(=O)CC(=O)Nc2ccc(C)cc2C)c(C)c1	none
C[C@H]1CN([C@@H](C)CO)C(=O)CCCn2nncc2CO[C@H]1CN(C)S(=O)(=O)c1ccc(-n2cccn2)cc1	none (no result: NALP1 inh, A1 inh, NLRP3 yeast inh)
Cc1ccc(C)c(N2N=C(C(=O)OCc3nnc(-c4ccccc4Br)o3)CCC2=O)c1	none (no result: NALP1 inh, A1 inh, NLRP3 yeast inh)
COCCNc1ncnc2c1ncn2[C@H]1CN(Cc2ccncc2)C[C@@H](CO)O1	none (no result: NALP1 inh, A1 inh, NLRP3 yeast inh)
C=CCOc1ccc(/C=C/C(=O)OCC(=O)Nc2c(C)n(C)n(-c3ccccc3)c2=O)cc1	none (no result: NALP1 inh)
COc1ccc(C(=O)Nc2nc3ccccc3[nH]2)cc1	NLRP3 yeast inh 51 | NALP3 yeast conf 81 | Casp1-ASC yeast 60 | NALP3 yeast rt inactive
CC(=O)Nc1nn(CC(C)C)c2nc3ccc(C)cc3cc12	none (no result: NALP1 inh, A1 inh, NLRP3 yeast inh)
O=C(Nc1ccc2oc(-c3ccncc3)nc2c1)c1ccccc1	none
O=C(Nc1cccc(F)c1)c1ccccc1	NLRP3 yeast inh 59.9 | NALP3 yeast conf 83.5 | Casp1-ASC yeast 68.2 | NALP3 yeast rt 67.9
O=c1[nH]cc(S(=O)(=O)N2CCN(c3ccccc3F)CC2)c(=O)[nH]1	none (no result: NALP1 inh, A1 inh, NLRP3 yeast inh)
Clc1cccc(Nc2ncnc3c2cnn3-c2ccccc2)c1	NLRP3 yeast inh 53.1 (no result: NALP1 inh) | NALP3 yeast conf 60.8 | Casp1-ASC yeast inactive | NALP3 yeast rt inactive
Cc1ccc(/C=C(\C#N)c2nc3ccccc3[nH]2)s1	NLRP3 yeast inh 51.1 | NALP3 yeast conf 63.0 | Casp1-ASC yeast inactive | NALP3 yeast rt inactive
CCOc1ccccc1NC(=O)COc1cccnc1[N+](=O)[O-]	NLRP3 yeast inh 58.8 (no result: NALP1 inh) | NALP3 yeast conf 74.3
COc1ccccc1NC(=O)COc1cccnc1[N+](=O)[O-]	NLRP3 yeast inh 51.2 (no result: NALP1 inh) | NALP3 yeast conf 67.2 | Casp1-ASC yeast 75.2 | NALP3 yeast rt 62.0
O=C(N/N=C/C(Br)=C\c1ccccc1)c1ccco1	NLRP3 yeast inh 63.8 | NALP3 yeast conf 77.2 | Casp1-ASC yeast 74.0 | NALP3 yeast rt 53.5
Cc1ncc(NS(=O)(=O)c2ccc(N)cc2)nc1C	none (no result: NALP1 inh, A1 inh, NLRP3 yeast inh)
Cc1c(CC(=O)N[C@@H](C)C(=O)O)c(=O)oc2cc3oc4c(c3cc12)CCCC4	none
CN(N=Nc1cccc([N+](=O)[O-])c1)c1ccccc1	none
CN(c1cccc(NS(=O)(=O)c2ccccc2)c1)S(C)(=O)=O	none
Cc1cc(Cl)c(S(=O)(=O)NC2CCCCC2)cc1OCC(=O)Nc1nncs1	NLRP3 yeast inh 50.4 | NALP3 yeast conf 49.5 | Casp1-ASC yeast inactive | NALP3 yeast rt inactive
Cc1nc2ccc([N+](=O)[O-])cc2c(=O)n1Cc1ccc(F)cc1	none
CNC(=S)N/N=C/c1cc(Br)cc(Br)c1O	NALP1 inh 54.0, NLRP3 yeast inh 63.8 | NALP3 yeast conf inactive
CCCCOc1ccc(CSCCN)cc1Cl	NLRP3 yeast inh 67 | NALP3 yeast conf 76
CCc1cc(C(=O)Nc2cc(Cl)ccc2N2CCN(C)CC2)sc1C	NLRP3 yeast inh 66.5 (no result: NALP1 inh) | NALP3 yeast conf 78.8 | Casp1-ASC yeast 76.7 | NALP3 yeast rt 72.5
S=C(Nc1ccc(Cl)c(Cl)c1)NC1CCCCC1	NLRP3 yeast inh 53 | NALP3 yeast conf 59 | Casp1-ASC yeast 85 | NALP3 yeast rt 68
COc1c(O)c(=O)n2c3ccccc3c3ccnc1c32	NLRP3 yeast inh 76.9 (no result: NALP1 inh) | NALP3 yeast conf 85.1 | Casp1-ASC yeast 80.3 | NALP3 yeast rt 82.0
COC(=O)c1ccc2c(c1O)C(=O)c1ccccc1C2=O	NLRP3 yeast inh 54 | NALP3 yeast conf 61 | Casp1-ASC yeast 61 | NALP3 yeast rt 52
N#C/C(=C/c1cccs1)c1nc2ccccc2[nH]1	NLRP3 yeast inh 80.3 | NALP3 yeast conf 70.1 | Casp1-ASC yeast 83.5 | NALP3 yeast rt 88.2
Cn1c(N2CCOCC2)c(/C=N/OC(=O)c2ccc(F)cc2)c2ccccc21	NLRP3 yeast inh 65.2 | NALP3 yeast conf 84.5 | Casp1-ASC yeast 61.2 | NALP3 yeast rt 55.6
Cc1ccc(NC2=NC(c3ccc(O)cc3)n3c(nc(C)cc3=O)N2)cc1 (centres undefined)	none
CCOC(=O)C1CN(C(=O)OCC)CC1=NNC(N)=O (centres undefined)	none (no result: NALP1 inh, A1 inh, NLRP3 yeast inh)
COc1ccc(S(=O)(=O)N(C)c2ccc(C(=O)NCc3ccco3)cc2)cc1OC	none
O=C(c1ccc2n[nH]nc2c1)N1CCN(c2ccc(C(F)(F)F)cn2)CC1	none (no result: NALP1 inh)
CC(C)CCNC(=O)c1ccc(-c2ccccc2)cc1	NLRP3 yeast inh 52 (no result: MC4R antag cAMP, Tb MetRS inh, MC4R barr agon) | NALP3 yeast conf 61 | Casp1-ASC yeast inactive | NALP3 yeast rt inactive
O=C(COc1ccccc1)Nc1nc2ccccc2[nH]1	none
CCOc1ccc(/C(O)=C2/C(=O)C(=O)N(CCCN3CCOCC3)C2c2ccc(F)cc2)cc1C (centres undefined)	NLRP3 yeast inh 50 | NALP3 yeast conf 67 | Casp1-ASC yeast inactive | NALP3 yeast rt inactive
CC1(C(=O)NS(=O)(=O)c2cccs2)CCN1C(=O)C1CC1 (centres undefined)	none (no result: NALP1 inh, A1 inh, NLRP3 yeast inh)
COc1ccccc1CNc1ncccc1[N+](=O)[O-]	NLRP3 yeast inh 50.0 | NALP3 yeast conf 47.8 | Casp1-ASC yeast inactive | NALP3 yeast rt inactive
Cc1cc(C(=O)Nc2ccccc2Cl)n(-c2ccccc2)n1	none
CC(=O)c1c(O)c2ccccc2n(C)c1=O	none
CC(NC(=O)c1ccc(C(=O)c2ccccc2)cc1)c1ccc(S(N)(=O)=O)cc1 (centres undefined)	none (no result: NALP1 inh, A1 inh)
COc1cc(C)c(S(=O)(=O)N2CCCC2)cc1C	NLRP3 yeast inh 77 | NALP3 yeast conf 83 | Casp1-ASC yeast 87 | NALP3 yeast rt 65
Cc1onc(-c2ccccc2Cl)c1C(=O)N1C=CC(C(F)(F)F)=NCC1	NALP1 inh 58.0, A1 inh inconclusive, NLRP3 yeast inh 50.4 | NALP3 yeast conf 65.5 | Casp1-ASC yeast inactive | NALP3 yeast rt 53.0
Cc1ccc(-c2c[nH]c(=S)n2-c2ccccc2F)cc1	NLRP3 yeast inh 55.0 | NALP3 yeast conf inactive
